Measurements as given in ChEMBL document CHEMBL1138544, “Solution-phase parallel synthesis and evaluation of anticonvulsant activity of N-substituted-3,4-dihydroisoquinoline-2(1H)-carboxamides” (2009).

Experiments:
Mus musculus [1] = experiment: Anticonvulsant activity against audiogenic clonus seizures in ip dosed DBA/2 mouse epilepsy model administered 30 mins before auditory simulation; type: functional; details: DBA/2, ip
Summary of the method: (§1)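 DBA/2 mice (sound-seizure susceptible), 8e12 g, 22e25 days old, either sex, groups of 10. Vehicle or each dose given 30 min before auditory stimulation. Latency to and incidence of each seizure phase scored. ED50 for each phase taken from dose-response curves fitted by the Litchfield and Wilcoxon method.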

Mus musculus [2] = experiment: Anticonvulsant activity against audiogenic tonus seizures in ip dosed DBA/2 mouse epilepsy model administered 30 mins before auditory simulation; type: functional; details: DBA/2, ip; summary of the method: as §1

SMILES	ED50 (Mus musculus [1]) [mg/kg]	ED50 (Mus musculus [2]) [mg/kg]
COc1cc2c(cc1OC)C(c1ccc(Br)cc1)N(C(=O)NC1CCCC1)CC2 (centres undefined)	> 35	14.7
COc1cc2c(cc1OC)C(c1ccccc1)N(C(=O)NC(C)(C)C)CC2 (centres undefined)	27.5	13.9
CCCCNC(=O)N1CCc2cc(OC)c(OC)cc2C1c1ccc(Cl)cc1 (centres undefined)	> 35	16.5
COc1cc2c(cc1OC)C(c1ccc(Cl)cc1)N(C(=O)NC(C)(C)C)CC2 (centres undefined)	30.6	13.8
CCNC(=O)N1CCc2cc(OC)c(OC)cc2C1c1ccc(F)cc1 (centres undefined)	> 35	> 35
CCCNC(=O)N1CCc2cc(OC)c(OC)cc2C1c1ccc(Br)cc1 (centres undefined)	> 35	31.2
COc1cc2c(cc1OC)C(c1ccc(F)cc1)N(C(=O)NC(C)(C)C)CC2 (centres undefined)	> 35	18.7
CCCC(CCC)C(=O)O [VALPROIC ACID]	20.3	9.9
COc1cc2c(cc1OC)C(c1ccc(Cl)cc1)N(C(=O)NC1CCCC1)CC2 (centres undefined)	> 35	12.1
CCCCNC(=O)N1CCc2cc(OC)c(OC)cc2C1c1ccc(F)cc1 (centres undefined)	> 35	13.7
COc1cc2c(cc1OC)C(c1ccc(Br)cc1)N(C(=O)NC(C)C)CC2 (centres undefined)	> 35	23.6
COc1cc2c(cc1OC)C(c1ccccc1)N(C(=O)NC(C)C)CC2 (centres undefined)	> 35	> 35
COc1cc2c(cc1OC)C(c1ccccc1)N(C(=O)NC1CCCCC1)CC2 (centres undefined)	26.9	9.38
COc1cc2c(cc1OC)C(c1ccc(Cl)cc1)N(C(=O)NC1CCCCC1)CC2 (centres undefined)	> 35	14.2
COc1cc2c(cc1OC)C(c1ccccc1)N(C(=O)NC1CCCC1)CC2 (centres undefined)	> 35	15.1
CCCNC(=O)N1CCc2cc(OC)c(OC)cc2C1c1ccc(Cl)cc1 (centres undefined)	> 35	23.4

SMILES	ED50 (Mus musculus [1]) [mg/kg]	ED50 (Mus musculus [2]) [mg/kg]
CCNC(=O)N1CCc2cc(OC)c(OC)cc2C1c1ccc(Cl)cc1 (centres undefined)	30.4	14.2
CCCNC(=O)N1CCc2cc(OC)c(OC)cc2C1c1ccc(F)cc1 (centres undefined)	> 35	26.9
COc1cc2c(cc1OC)C(c1ccc(F)cc1)N(C(=O)NC1CCCC1)CC2 (centres undefined)	27.7	7.24
COc1cc2c(cc1OC)C(c1ccc(Cl)cc1)N(C(=O)NC(C)C)CC2 (centres undefined)	> 35	26.1
COc1cc2c(cc1OC)C(c1ccc(F)cc1)N(C(=O)NC1CCCCC1)CC2 (centres undefined)	> 35	> 35
COc1cc2c(cc1OC)C(c1ccc(F)cc1)N(C(=O)NC(C)C)CC2 (centres undefined)	> 35	17.3
COc1cc2c(cc1OC)C(c1ccc(Br)cc1)N(C(=O)CN1CCCCC1)CC2 (centres undefined)	5.99	3.86
CCCNC(=O)N1CCc2cc(OC)c(OC)cc2C1c1ccccc1 (centres undefined)	> 35	18.1
CCCCNC(=O)N1CCc2cc(OC)c(OC)cc2C1c1ccccc1 (centres undefined)	31.7	11
CCNC(=O)N1CCc2cc(OC)c(OC)cc2C1c1ccccc1 (centres undefined)	32.5	11.9
CCNC(=O)N1CCc2cc(OC)c(OC)cc2C1c1ccc(Br)cc1 (centres undefined)	> 35	> 35
COc1cc2c(cc1OC)C(c1ccc(Cl)cc1)N(C(C)=O)CC2 (centres undefined)	2.25	1.22
COc1cc2c(cc1OC)C(c1ccc(Br)cc1)N(C(=O)NC(C)(C)C)CC2 (centres undefined)	> 35	16.9
NCC1(CC(=O)O)CCCCC1 [GABAPENTIN]	> 35	21.5
CCCCNC(=O)N1CCc2cc(OC)c(OC)cc2C1c1ccc(Br)cc1 (centres undefined)	> 35	15.5
COc1cc2c(cc1OC)C(c1ccc(Br)cc1)N(C(=O)NC1CCCCC1)CC2 (centres undefined)	> 35	19.3
